From PubChem
Rtt109 HAT inh – inhibitors of C. albicans Rtt109/Vps75 HAT, primary screen, biochemical, ThioGlo CoA-SH fluorescence, plate reader | purified Rtt109/Vps75, 4 h | inhibition, % at 34.9 µM | actives 0.16% (n = 330,000) | AID 540336, 2011;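 active means inhibition of at least 50% in every replicate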
HNF4A DNA FP – change in binding of human HNF4A to DNA, primary screen, biochemical, fluorescence polarization, FITC-DNA | activity change, % at 10 µM | 1 h | Hepatocyte nuclear factor 4-alpha (Homo sapiens), P41235 | actives 0.3% (n = 360,000); in the data active means activity change above about 30%, passing the limit was not always enough
Target sequence (P41235 whole entry, looked up): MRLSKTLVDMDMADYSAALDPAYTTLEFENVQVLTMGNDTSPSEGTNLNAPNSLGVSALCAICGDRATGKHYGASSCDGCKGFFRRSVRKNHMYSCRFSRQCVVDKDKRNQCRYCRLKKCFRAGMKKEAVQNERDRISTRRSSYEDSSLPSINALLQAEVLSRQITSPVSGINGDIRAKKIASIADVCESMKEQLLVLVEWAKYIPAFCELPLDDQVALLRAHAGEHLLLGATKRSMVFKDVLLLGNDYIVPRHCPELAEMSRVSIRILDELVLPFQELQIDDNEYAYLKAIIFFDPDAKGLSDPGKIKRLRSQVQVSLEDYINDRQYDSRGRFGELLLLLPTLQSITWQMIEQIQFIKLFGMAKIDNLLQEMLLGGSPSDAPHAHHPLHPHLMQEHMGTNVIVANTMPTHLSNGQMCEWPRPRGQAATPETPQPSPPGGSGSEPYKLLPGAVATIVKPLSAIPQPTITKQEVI
TPT1 inh – Candida albicans TPT1 enzyme inhibitors, primary screen, biochemical, fluorescence polarization | actives 0.81% (n = 300,000) | recombinant caTPT1, FP RNA substrate dephosphorylation | tRNA 2'-phosphotransferase TPT1 (Candida albicans SC5314) | inhibition, % at 5 µM;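 active means inhibition above the mean of all tested compounds plus 3 SD, set per screening campaign, cut at about 24% in these data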;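 further: plate controls were DMSO alone for no effect and ferristatin control at 100 nM for full effect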
CSN inh – inhibitors of CSN-mediated cullin deneddylation, primary screen, biochemical, fluorescence polarization, uHTS; inhibition, % at 12.5 µM; actives 0.38% (n = 360,000); COP9 signalosome complex subunit 5 (Homo sapiens), Q92905; AID 651999, 2013; Purified CSN, SCF-Nedd8-OG deneddylation;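 active means pattern-corrected inhibition above about 35%, with an unprinted fluorescence ratio check between 0.5 and 1.5, limit read from the data, passing the limit was not always enough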;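 further: 0% = enzyme with substrate and 100% = substrate without enzyme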
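Test system: Human Csn5 produced in HEK293T cells | Compound: 12.5 µM single point | Times: 90 min, room temperature | Signal: Fluorescence polarization readout | Read-out basis: % inhibition of substrate cleavage by Csn5 | Controls: no-enzyme wells high, enzyme-with-substrate wells low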
CSN deneddyl val – Csn5 deneddylation inhibitors, confirmation, biochemical, fluorescence polarization, single concentration, SCF-Nedd8OG substrate | Csn5 deneddylation of SCF-Nedd8OG, 90 min | inhibition, % at 16.6 µM | actives 62% (n = 540) | shares compounds with CSN inh | AID 720654, 2013; in the data active means inhibition above about 50%;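 further: 0% = DMSO with enzyme and 100% = no enzyme wells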
MMP2 cntr CSN – MMP-2 protease inhibition counter-screen, confirmation, counter-screen for CSN deneddylation inhibitor project, biochemical, fluorescence, single concentration. AID 720655, 2013. actives 33% (n = 540). shares compounds with CSN inh. inhibition, % at 16.6 µM. recombinant MMP-2, FRET substrate fluorescence, 60 min;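 active means corrected plate-normalized z-score of 5 or more, or -5 or less, or inhibition of 15% or more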;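 further: plate controls were DMSO wells with enzyme for no effect and buffer wells lacking MMP-2 for full effect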
Thrombin counter – thrombin (bovine) inhibition, counter-screen for CSN hits; shares compounds with CSN inh; bovine thrombin cleavage of Ub4-pepOG, fluorescence polarization; inhibition, % at 16.6 µM; actives 49% (n = 540); AID 720656;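 active means inhibition at or above a set limit, with a fluorescence interference ratio between 0.5 and a set maximum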
Starred values were filed as active, the others as inactive; ! = a repeat was not active. Most compounds without a hit are left out; they make up all but 1.2% or so of the library.

Cc1onc(-c2ccccc2Cl)c1C(=O)N1CCCCCC1 was read as Rtt109 HAT inh 5, HNF4A DNA FP 3 and CSN inh 5.
O=c1c2c3c(sc2[nH]c(=S)n1Cc1ccco1)CCC3 was read as Rtt109 HAT inh 11, HNF4A DNA FP -12, TPT1 inh 3, CSN inh 45*, CSN deneddyl val 92*, MMP2 cntr CSN 34* and Thrombin counter -2.
For Cc1ccccc1NC(=O)Cc1nc(COC(=O)CSc2ccc(F)cc2)cs1 the results were HNF4A DNA FP 2 and CSN inh 1.
`COc1ccc2c(c1OC)OCC2C` (centres undefined) gave Rtt109 HAT inh -21, HNF4A DNA FP 2 and CSN inh 2.
For CCOc1ccc(N(CC(=O)NCc2ccco2)C(=O)CCC(=O)Nc2ccccn2)cc1 the results were Rtt109 HAT inh 1, HNF4A DNA FP -1 and CSN inh 1.
`O=C(O)CN1C(=O)/C(=C\c2cc(Br)ccc2OCc2ccc(Cl)cc2Cl)SC1=S` gave Rtt109 HAT inh 3, HNF4A DNA FP -22, TPT1 inh -3, CSN inh 36*, CSN deneddyl val 33, MMP2 cntr CSN 2 and Thrombin counter 8.
For Cc1ccc(S(=O)(=O)N2C[C@H]3C(=O)C[C@@H](c4ccccc4)N(S(=O)(=O)c4ccc(Br)cc4)[C@H]3C[C@H]2c2ccccc2)cc1 the results were HNF4A DNA FP -5 and CSN inh -2.
`Cc1ccc(-c2nn3c(C)nnc3s2)cc1NC(=O)c1ccc(-c2ccc(Cl)cc2Cl)o1` gave Rtt109 HAT inh -4, HNF4A DNA FP 104*, TPT1 inh 9, CSN inh 124*, CSN deneddyl val 112*, MMP2 cntr CSN 1 and Thrombin counter 4.
For O=[N+]([O-])c1ccc(/C=C/C2=NN(c3ccccc3)C(c3ccco3)C2)o1 (centres undefined) the results were Rtt109 HAT inh 20, HNF4A DNA FP 26, CSN inh 62*, CSN deneddyl val 42, MMP2 cntr CSN -3 and Thrombin counter 21*.
c1ccc(C[C@H]2COc3c4ccccc4nn32)cc1 was read as HNF4A DNA FP -1 and CSN inh -1.
Screening COC(=O)c1ccc2c(c1)C(C)(C)C(/C=C/c1ccccc1O)=[N+]2C returned Rtt109 HAT inh 1, HNF4A DNA FP 37*, TPT1 inh 19, CSN inh 44*, CSN deneddyl val 68*, MMP2 cntr CSN -12 and Thrombin counter 30*.
For CCOc1ccc(/C=C/C2=Cc3c(sc(NC(=O)CSc4n[nH]c(N)n4)c3C#N)C(C)(C)C2)cc1 the results were Rtt109 HAT inh 16, HNF4A DNA FP 42*, TPT1 inh 57*, CSN inh 44*, CSN deneddyl val 72*, MMP2 cntr CSN 7 and Thrombin counter 35*.
For COc1ccc(/C=N/NC(=O)c2cccnc2)cc1COc1ccc([N+](=O)[O-])c(C)c1 the results were Rtt109 HAT inh 16, HNF4A DNA FP 4, TPT1 inh -1 and CSN inh 2.
Screening C=CCn1c(N)c(C(=O)NCC2CCCO2)c2nc3ccccc3nc21 (centres undefined) returned Rtt109 HAT inh -342, HNF4A DNA FP 5, TPT1 inh 3, CSN inh 36*, CSN deneddyl val 101*, MMP2 cntr CSN 1 and Thrombin counter 0.
Screening COC(=O)c1ccc(COc2ccc(/C=C(\C#N)c3nc4ccccc4[nH]3)cc2OC)o1 returned Rtt109 HAT inh -13, HNF4A DNA FP 26, TPT1 inh 3, CSN inh 57*, CSN deneddyl val -68, MMP2 cntr CSN -5 and Thrombin counter 41*.
For Cc1c(Br)c(=O)oc2c(Br)c(O)c(O)cc12 the results were Rtt109 HAT inh -34, HNF4A DNA FP -42, TPT1 inh 0, CSN inh 40*, MMP2 cntr CSN 11 and Thrombin counter 29*.
Screening Cc1cc(NC(=O)CSc2ncnc3sccc23)no1 returned Rtt109 HAT inh -9, HNF4A DNA FP -3, TPT1 inh 0 and CSN inh -2.
O=C(NCc1ccccc1)C(c1cccc2ccccc12)n1c(=O)c(-c2ccco2)nc2ccccc21 (centres undefined) was read as HNF4A DNA FP 26 and CSN inh 21.
Screening Cc1nnn(-c2nonc2N)c1C(=O)N/N=C/c1cccc2ccccc12 returned Rtt109 HAT inh -3, HNF4A DNA FP 11, TPT1 inh 1 and CSN inh 8.
CCN(CC)c1ccc(-c2nn3c(-c4ccccc4OC)nnc3s2)cc1 was read as Rtt109 HAT inh -15, HNF4A DNA FP -1, TPT1 inh 2 and CSN inh 1.
Screening COc1ccc(-n2cc(-c3ccccc3)c3c(N4CC(C)OC(C)C4)ncnc32)cc1 (centres undefined) returned Rtt109 HAT inh -11, HNF4A DNA FP 2, TPT1 inh 3 and CSN inh 0.
For COc1cccc(-c2ncc3ccccc3c2COC(=O)CCCC(=O)O)c1 the results were Rtt109 HAT inh 1, HNF4A DNA FP -3 and CSN inh -5.
For N#Cc1c(NC(=O)CSc2ncnc3sccc23)oc(-c2ccco2)c1-c1ccco1 the results were Rtt109 HAT inh 3, HNF4A DNA FP 3, TPT1 inh 23, CSN inh 51*, CSN deneddyl val 64*, MMP2 cntr CSN 9 and Thrombin counter 7.
Screening N#Cc1c(N2CCCC(O)C2)nc(N)c2c(N)nc3c(c12)CC(=O)N3C12CC3CC(CC(C3)C1)C2 (centres undefined) returned Rtt109 HAT inh -3, HNF4A DNA FP 28, TPT1 inh 7, CSN inh 52*, CSN deneddyl val 93*, MMP2 cntr CSN 4 and Thrombin counter -43.
For COc1cccc(NC(=O)CSc2nnc3ccc(-c4ccncc4)nn23)c1 the results were Rtt109 HAT inh -17, HNF4A DNA FP 0 and CSN inh -8.
